Screens as filed in PubChem.
Shown is part of a subset that was picked to be rich in hits.
Diaphorase inh = diaphorase inhibition or chemical oxidation counter-screen; diaphorase resazurin-to-resorufin fluorescence, NADH, 16 min; bacterial (C. kluyveri) enzyme, not human; AID 1217; hit rate 0.69% among 190,000; inhibition, % at 20 µM;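 active = primary screen inhibition at 20 µM above a set limit, cut at about 50% in these data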;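 note: plate controls were DMSO with full reaction for no effect and wells lacking NADH for full effect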
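Assay system: diaphorase enzyme from Clostridium kluyveri; Input: enzyme working solution with 0.14 U/mL diaphorase; Timing: 16 min at room temperature; Technique: resorufin fluorescence, excitation 544 nm, emission 590 nm; Benchmarks: positive control minus NADH, DMSO neutral control.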
Redox H2O2 prof = compounds producing H2O2 with reducing agent – biochemical, NIH compound library profiling, artefact control for MLSCN library redox annotation, primary screen. hit rate 0.03% among 200,000. DTT-dependent redox cycling H2O2, phenol red/HRP absorbance; 100% = 100 µM peroxide control, 0% = buffer. activation, % at 10 µM;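 active = activation of at least 50% relative to the plate's high and low controls in the primary single-dose screen; inactive = activation below 50%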;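 note: compound incubated with DTT at 0.8 mM final as the reducing agent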
L major viab = Leishmania major promastigote growth inhibition | Leishmania major promastigotes, resazurin fluorescence viability | inhibition, % at 10 µM | hit rate 9% among 200,000 | AID 1063;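 note: promastigotes grown with compound for 44 hours at 28 °C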
G6PDH CS = counter-screen for G6PDH assay hits: L. mesenteroides G6PDH inhibition | hit rate 0.12% among 200,000 | inhibition, % at 5 µM | Purified L. mesenteroides G6PDH, diaphorase/resazurin coupled fluorescence, 45 min | AID 1020
Diaphorase act = counter-screen for diaphorase-based assays: diaphorase activators and chemical reducers | Diaphorase/resazurin coupled assay, resorufin fluorescence, 16 min; active compounds read high; 1 = vehicle wells, 0 = NADH-free wells | activation factor at 20 µM | hit rate 0.005% among 190,000 | AID 1229;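 active = diaphorase activity raised at least twofold by the compound at 20 µM; inactive = activation factor below 2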
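Assay system: Purified diaphorase enzyme from Clostridium kluyveri | Amount: Enzyme 0.07 U/mL final | Dosing: Compound 20 µM once, DMSO 1% | Timing: 16 min reaction at room temperature | Detection: Fluorescence, excitation 544 nm and emission 590 nm | Evaluation: Higher resorufin formation from activation or reduction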
PfGluPho inh = PfG6PD (Plasmodium falciparum) enzyme inhibition. PfGluPho enzyme, NADPH resazurin-diaphorase fluorescence. hit rate 0.78% among 350,000. inhibition, % at 20 µM;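 active = inhibition reaching at least a set limit at 20 µM in the primary screen, cut at about 59% in these data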;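 note: 0% = DMSO wells with substrate and 100% = DMSO wells lacking glucose-6-phosphate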
Active calls of the source: *; . = no result given. Cut-off read from the data, not from the text of the source, unless noted: active = inhibition above about 50%; inactive = the rest.

SMILES	Diaphorase inh	Redox H2O2 prof	L major viab	G6PDH CS	Diaphorase act	PfGluPho inh
Nc1ccc(Nc2nc3ccccc3[nH]2)cc1	.	.	.	.	.	23
CCCCNC(=O)c1onc(CCl)c1C(=O)OC	2	-6	101*	4	1	16
O=C(CSc1nc2ccccc2[nH]1)c1ccccc1F	.	.	.	.	.	31
CC1=C(C(=O)OCc2ccccc2)C(c2cccnc2)n2ncnc2N1 (centres undefined)	21	-1	3	-1	0.8	33
CCOc1ccc(OCCOC(=O)CN2C(=O)NC3(CCCC3)C2=O)cc1	.	.	.	.	.	8
CCOc1cc(/C=C2\C(=O)N(CCC#N)N=C2C)ccc1OCC(N)=O	-1	-2	-7	4	1	-9
Cc1nc2c3ccccc3n(Cc3ccccc3F)c2s1	29	1	56*	10	0.7	13
O=C(CC1C(=O)NCCN1Cc1c(F)cccc1Cl)NCCCOc1cccnc1 (centres undefined)	.	.	.	.	.	-17
Cc1ccc(Nc2nc(CSc3nnc(-c4ccccc4C)n3C)cs2)cc1	5	0	17	1	0.9	13
COc1cc(C(=O)NC(=S)N(CCc2ccccc2)CCc2ccccc2)cc(OC)c1OC	15	0	99*	14	0.9	-27
C#CCOCCOCCOCCNc1nc(N2CCN(C(=O)[C@H](CCC(=O)O)n3cc(C(N)CO)nn3)CC2)nc(N2CCN(C(=O)[C@H](Cc3ccc(O)cc3)n3cc(C(N)CC(C)C)nn3)CC2)n1 (some centres undefined)	21	-1	-2	10	0.8	.
Cc1cc(C)c(S(=O)(=O)c2c(C)cccc2C)c(Cl)n1	0	1	100*	3	1	42
CCOc1ccc(/C(O)=C2/C(=O)C(=O)N(CCCN3CCOCC3)C2c2ccc(C)cc2)cc1C (centres undefined)	.	.	.	.	.	-21
O=C(CNc1ccc(Oc2ccccc2)cc1)N1CCOCC1	6	1	-5	1	0.9	13
C=C1C(=O)[C@@]23[C@H](O)C[C@@H]4C(C)(C)CC[C@H](O)[C@@]4(C)[C@@H]2CC[C@@H]1[C@H]3O	16	1	100*	14	0.8	-14
CCCOc1cccc(C(=O)NC(=S)Nc2cccc(NC(=O)c3ccccc3Cl)c2)c1	14	0	97*	4	0.9	-4
Cc1cc(C)c(S(=O)(=O)Nc2ccc(OCC(=O)O)cc2)c(C)c1	-7	-1	-7	0	1.1	-6
COc1cccc(CNC(=O)CCCn2nc(C)n3c(cc4sccc43)c2=O)c1	.	.	.	.	.	-1
COc1ccc(-c2c(C)oc3c(CN4CCN(CCO)CC4)c(O)ccc3c2=O)cc1OC	11	0	99*	2	0.9	-21
O=C1CN(C(=O)CSc2nc3c(cnn3-c3ccccc3)c(=O)[nH]2)c2ccccc2N1	.	.	.	.	.	-27
COc1ccccc1N1CCN(C(=S)Nc2ccc(S(=O)(=O)N3CCOCC3)cc2)CC1	23	-1	71*	3	0.8	15
C=C(C)c1cccc(C(C)(C)NC(=O)Nc2cc(C)ccc2OC)c1	15	3	52*	9	0.8	-13
COc1ccccc1NC(=O)COc1ccc(-c2nn(C)c(=O)c3ccccc23)cc1	.	.	.	.	.	6
COc1ccc(CCNC(=O)C2CCN(S(=O)(=O)c3ccc4nc5c(c(C(=O)O)c4c3)CCCC5)CC2)cc1OC	.	.	.	.	.	-4
Cc1cc(Nc2ccccc2)n(-c2ccccc2)n1	0	0	7	0	1	2
SMILES	Diaphorase inh	Redox H2O2 prof	L major viab	G6PDH CS	Diaphorase act	PfGluPho inh
COc1ccc2c(=O)c3c(=O)n(Cc4ccco4)c(-c4ccccc4)nc3oc2c1	21	-3	62*	11	0.8	-6
Cc1cc(C)cc(OCCCCCNCCO)c1	8	2	52*	6	0.9	-2
CCn1c(C)c(C2=CCN(S(=O)(=O)c3ccccc3)CC2)c2ccccc21	24	2	28	-2	0.8	0
N#CCCn1nc(-c2ccc(Br)cc2)cc1Nc1ccccc1NC(=O)C(F)(F)F	18	.	69*	-5	0.8	10
Cc1nc([N+](=O)[O-])c(Br)n1CC(=O)c1ccc(F)cc1	4	0	89*	4	1	12
O=C(CN1CCC(O)(c2ccc3c(c2)OCO3)CC1)OC1CCCCC1	16	3	97*	-16	0.8	6
CCCN(CC(=O)Nc1ccccc1C)CC(=O)Nc1ccc(Br)cc1F	.	.	.	.	.	17
CCOc1ccc(OCC)c(NC(=O)c2nnn(CC(=O)Nc3cc(C)cc(C)c3)c2N)c1	.	.	.	.	.	1
Cc1ccccc1NC(=O)CSc1ccc(-c2ccco2)nn1	8	0	-1	-8	0.9	2
Cc1ccc(C(O)(c2ccccc2)c2ccccc2C(C)N(C)C)c(C)c1 (centres undefined)	2	-4	100*	2	1	16
COc1cccc(CNC(=O)c2cc(S(=O)(=O)N3CCCC3)cn2C)c1	.	.	.	.	.	1
O=C(Nc1ccc2nc(-c3cccs3)c(-c3cccs3)nc2c1)NC1CC1	25	5	64*	6	0.8	-5
O=C(COC(=O)c1c(Cl)ccc(Cl)c1Cl)NC(=O)NCc1ccccc1	-2	1	79*	3	1	14
COc1ccccc1NS(=O)(=O)c1cc(NC(=O)/C=C/c2cccs2)ccc1N1CCOCC1	17	0	99*	11	0.8	-3
COC(=O)c1c(NC(=O)c2ccccc2[N+](=O)[O-])sc2c1CC(C)(C)NC2(C)C	10	-1	96*	14	0.9	3
CCCCOC(=O)Cn1c(=N)n(CCN2CCOCC2)c2ccccc21	.	3	10	.	.	0
COc1cccc(OCCNC(=O)c2cc([N+](=O)[O-])cc([N+](=O)[O-])c2)c1	7	0	83*	0	0.9	-4
CCOCCc1nnc(NC(=O)Cc2c(F)cccc2Cl)s1	-2	-1	-6	13	1	-2
O=C(CNC(=O)c1cccc(F)c1)N/N=C/c1cccc([N+](=O)[O-])c1	6	0	81*	-4	0.9	15
CN(Cc1ccccn1)C(=O)c1cc(COc2ccc(F)c(F)c2)on1	.	.	.	.	.	-5
Cc1ccc(NC(=O)CNC(=O)c2cccs2)cc1S(=O)(=O)Nc1ccc(Cl)cc1	16	0	57*	0	0.8	-15
COc1ccc(NC(=S)Nc2cccc([N+](=O)[O-])c2)cc1	-8	4	87*	6	1.1	-7
O=S(=O)(CC(CN1CCCC1)N1CCCC1)c1ccc2ccccc2c1 (centres undefined)	10	1	100*	12	0.9	7
